Data reported in ChEMBL document CHEMBL1250435, “Synthesis of a series of caffeic acid phenethyl amide (CAPA) fluorinated derivatives: comparison of cytoprotective effects to caffeic acid phenethyl ester (CAPE)” (Bioorg Med Chem, 2010).
Active and inactive are the calls of the source. No cut-off for these calls is given here.

Columns and labels:
[1] = test system: HUVEC; assay: Cytoprotective activity against H2O2-induced oxidative stress in HUVEC cells at 20 uM after 18 hrs by Cell-Titer Blue assay; assay type: functional, cell-based; conditions: Homo sapiens
In short: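 Confluent HUVEC (passage doublings 2–5) incubated 5 h at 37 °C with compound at 20 µM in MCDB 131 (from DMSO stock), washed twice with MCDB 131, then 2 mM H2O2 for 1 h at 37 °C. H2O2 removed, cells recovered 18 h in complete medium. Viability by 10% CellTiter-Blue fluorescence, compared with vehicle+H2O2 and unexposed cells. Mean ± SD, ANOVA with Tukey-Kramer.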

[2] = test system: HUVEC; assay: Cytoprotective activity against H2O2-induced oxidative stress in HUVEC cells after 18 hrs by Cell-Titer Blue assay; assay type: functional, cell-based; conditions: Homo sapiens
In short: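 Confluent HUVEC (population doublings 2–5, gelatin-coated 96-well) pretreated 5 h at 37 °C with compound at 1, 5, 20, 40 and 60 µM (DMSO stock diluted in MCDB 131), washed twice, exposed to 2 mM H2O2 for 1 h at 37 °C, then 18 h recovery in complete MCDB 131. Viability by 10% CellTiter-Blue fluorescence. % cytoprotection = (well − DMSO+H2O2 mean)/DMSO-only mean. EC50 by linear regression of first three points.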

[3] = test system: HUVEC; assay: Cytotoxicity against HUVEC cells at 10 to 60 uM after 24 hrs by Cell-Ttiter blue assay; assay type: cell-based; conditions: human
In short: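 Confluent HUVEC (population doublings 2–5) exposed 24 h at 37 °C to compound at 10, 20, 40 or 60 µM, diluted from DMSO stock into MCDB 131 (vehicle 0.1% DMSO). Medium replaced with 10% CellTiter-Blue for 2 h at 37 °C, fluorescence read at ex 545/em 590 nm. Viability expressed as % of vehicle control; below 90% of control scored toxic.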

Compound | Activity [1] | EC50 [2] [µM] | Activity [3]
O=C(/C=C/c1ccc(O)c(F)c1)NCCc1ccccc1 | Active |  | 
O=C(/C=C/c1cc(O)c(O)cc1F)NCCc1ccccc1 | Active |  | 
O=C(/C=C/c1ccc(O)c(O)c1)NCCc1ccccc1 [CAFFEIC ACID PHENETHYL AMIDE] |  | 2 | 
O=C(/C=C/c1ccc(O)c(O)c1)OCCc1ccccc1 [CAFFEIC ACID PHENETHYL ESTER] |  | 8 | 
O=C(/C=C/c1cc(O)c(O)c(F)c1)NCCc1ccccc1 | Active |  | Toxic
